Measured values: ChEMBL document CHEMBL1147718, “Design, synthesis, antibacterial, and QSAR studies of myristic acid derivatives” (2006)
Values after ≈ are worked out from the molar mass of the structure shown.

What was measured:
Format in all cases: functional
Conditions in all cases: read-out: -Log MIC (converted)
[1] = test system: Micrococcus luteus; assay: Antibacterial activity against Micrococcus luteus
In short: (§1)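 Serial dilution MIC in double strength nutrient broth-IP against S. aureus, M. luteus and E. coli. Derivatives dissolved in DMSO as […] stock. Activity reported as −log MIC.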

[2] = test system: Staphylococcus aureus; assay: Antibacterial activity against Staphylococcus aureus; in short: as §1
[3] = test system: Escherichia coli; assay: Antibacterial activity against Escherichia coli; in short: as §1

MIC [1] [µM]	MIC [2] [µM]	MIC [3] [µM]	SMILES
1780 (≈ 601 µg/mL)	1480 (≈ 500 µg/mL)	2690 (≈ 910 µg/mL)	CCCCCCCCCCCCCC(=O)Nc1ccccc1Cl
1740 (≈ 606 µg/mL)	1380 (≈ 481 µg/mL)	3470 (≈ 1210 µg/mL)	CCCCCCCCCCCCCC(=O)Nc1ccccc1[N+](=O)[O-]
1740 (≈ 606 µg/mL)	1380 (≈ 481 µg/mL)	2750 (≈ 960 µg/mL)	CCCCCCCCCCCCCC(=O)Nc1ccc([N+](=O)[O-])cc1
4370 (≈ 1240 µg/mL)	2630 (≈ 748 µg/mL)	3550 (≈ 1010 µg/mL)	CCCCCCCCCCCCCC(=O)OCCCC [BUTYL TETRADECANOATE]
3470 (≈ 1210 µg/mL)	2750 (≈ 960 µg/mL)	2750 (≈ 960 µg/mL)	CCCCCCCCCCCCCC(=O)Nc1cccc([N+](=O)[O-])c1
2000 (≈ 596 µg/mL)	1660 (≈ 495 µg/mL)	3020 (≈ 901 µg/mL)	CCCCCCCCCCCCCC(=O)OCCC(C)C [ISOPENTYL TETRADECANOATE]
5130 (≈ 1170 µg/mL)	2570 (≈ 584 µg/mL)	3090 (≈ 703 µg/mL)	CCCCCCCCCCCCCC(N)=O [TETRADECANAMIDE]
2240 (≈ 605 µg/mL)	2240 (≈ 605 µg/mL)	3720 (≈ 1000 µg/mL)	CCCCCCCCCCCCCC(=O)OC(C)C [ISOPROPYL MYRISTATE]
2450 (≈ 629 µg/mL)	3890 (≈ 998 µg/mL)	2450 (≈ 629 µg/mL)	CCCCCCCCCCCCCC(=O)OCC [ETHYL TETRADECANOATE]
1510 (≈ 494 µg/mL)	1230 (≈ 402 µg/mL)	2450 (≈ 802 µg/mL)	CCCCCCCCCCCCCC(=O)OCCCCCCC [HEPTYL TETRADECANOATE]
2340 (≈ 634 µg/mL)	2340 (≈ 634 µg/mL)	4570 (≈ 1240 µg/mL)	CCCCCCCCCCCCCC(=O)OCCC [PROPYL TETRADECANOATE]
2570 (≈ 693 µg/mL)	2570 (≈ 693 µg/mL)	3720 (≈ 1000 µg/mL)	CCCCCCCCCCCCCC(=O)NCCC
2140 (≈ 606 µg/mL)	2630 (≈ 746 µg/mL)	2240 (≈ 635 µg/mL)	CCCCCCCCCCCCCC(=O)N(CC)CC
1780 (≈ 593 µg/mL)	1510 (≈ 505 µg/mL)	2400 (≈ 800 µg/mL)	CCCCCCCCCCCCCC(=O)Nc1ccccc1OC
1170 (≈ 400 µg/mL)	1170 (≈ 400 µg/mL)	2340 (≈ 798 µg/mL)	CCCCCCCCCCCCCC(=O)OCCCCCCCC [OCTYL TETRADECANOATE]
468 (≈ 155 µg/mL)	468 (≈ 155 µg/mL)	468 (≈ 155 µg/mL)	O=C(O)c1cn(C2CC2)c2cc(N3CCNCC3)c(F)cc2c1=O [CIPROFLOXACIN]
1950 (≈ 592 µg/mL)	1950 (≈ 592 µg/mL)	3160 (≈ 960 µg/mL)	CCCCCCCCCCCCCC(=O)Nc1ccccc1
1290 (≈ 403 µg/mL)	1580 (≈ 495 µg/mL)	2570 (≈ 803 µg/mL)	CCCCCCCCCCCCCC(=O)OCCCCCC [HEXYL TETRADECANOATE]
5130 (≈ 1240 µg/mL)	4170 (≈ 1010 µg/mL)	4170 (≈ 1010 µg/mL)	CCCCCCCCCCCCCC(=O)OC [METHYL TETRADECANOATE]
1740 (≈ 494 µg/mL)	1740 (≈ 494 µg/mL)	3160 (≈ 900 µg/mL)	CCCCCCCCCCCCCC(=O)OCC(C)C [ISOBUTYL TETRADECANOATE]
3310 (≈ 756 µg/mL)	3310 (≈ 756 µg/mL)	5500 (≈ 1260 µg/mL)	CCCCCCCCCCCCCC(=O)O [MYRISTIC ACID]
1170 (≈ 397 µg/mL)	1480 (≈ 500 µg/mL)	2690 (≈ 910 µg/mL)	CCCCCCCCCCCCCC(=O)Nc1cccc(Cl)c1
2000 (≈ 596 µg/mL)	2000 (≈ 596 µg/mL)	3020 (≈ 901 µg/mL)	CCCCCCCCCCCCCC(=O)OCCCCC [PENTYL TETRADECANOATE]
2450 (≈ 696 µg/mL)	2140 (≈ 606 µg/mL)	3550 (≈ 1010 µg/mL)	CCCCCCCCCCCCCC(=O)NCCCC
1860 (≈ 593 µg/mL)	1580 (≈ 505 µg/mL)	2510 (≈ 800 µg/mL)	CCCCCCCCCCCCCC(=O)OCc1ccccc1 [BENZYL TETRADECANOATE]
1780 (≈ 593 µg/mL)	1510 (≈ 505 µg/mL)	2400 (≈ 800 µg/mL)	CCCCCCCCCCCCCC(=O)Nc1ccc(OC)cc1
5130 (≈ 1240 µg/mL)	4170 (≈ 1010 µg/mL)	4170 (≈ 1010 µg/mL)	CCCCCCCCCCCCCC(=O)NN [TETRADECANEHYDRAZIDE]
1480 (≈ 500 µg/mL)	1480 (≈ 500 µg/mL)	2690 (≈ 910 µg/mL)	CCCCCCCCCCCCCC(=O)Nc1ccc(Cl)cc1
